Measurements published in ChEMBL document CHEMBL1152819, “Evaluation of hexadecyloxypropyl-9-R-[2-(Phosphonomethoxy)propyl]- adenine, CMX157, as a potential treatment for human immunodeficiency virus type 1 and hepatitis B virus infections” (Antimicrob Agents Chemother, 2007).

How the values were obtained:
[1] = Selectivity index, ratio of CC50 for human HepG2(2.2.15) cells to EC50 for HBV
[2] = Selectivity index, ratio of CC50 for human HepG2 cells to EC50 for HBV
[3] = tested on: Rattus norvegicus; assay: AUC (0 to infinity) in Sprague-Dawley rat assessed as tenofovir level at 100 mg/kg, po administered daily for 7 days measured on day 1; assay type: ADME, organism-based, Plasma; design: time infinity, dose 100 mg/kg, route oral; conditions: in vivo, 168 h
In short: (§1)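 Oral once daily for 7 days, vehicle or 10, 30 or 100 mg/kg/day, Sprague-Dawley rats 8-12 weeks old, not fasted. Plasma sampled 0.5, 1, 2, 4, 12, 24 h after dosing on days 1 and 7 (1 rat/sex/time point). CMX157 and tenofovir measured by HPLC-MS/MS, LOQ 1 ng/ml (values below set to zero). Noncompartmental analysis; Cmax/Tmax by direct observation, AUC by linear-log trapezoidal rule.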

[4] = tested on: Rattus norvegicus; assay: Elimination half life in Sprague-Dawley rat assessed as tenofovir level at 30 mg/kg, po administered daily for 7 days measured on day 1; assay type: ADME, organism-based; design: dose 30 mg/kg, route oral; conditions: in vivo, 168 h; in short: as §1
[5] = tested on: Rattus norvegicus; assay: Tmax in Sprague-Dawley rat assessed as tenofovir level at 10 mg/kg, po administered daily for 7 days measured on day 7; assay type: ADME, organism-based; design: dose 10 mg/kg, route oral; conditions: in vivo, 168 h; in short: as §1
[6] = tested on: Rattus norvegicus; assay: Tmax in Sprague-Dawley rat assessed as tenofovir level at 100 mg/kg, po administered daily for 7 days measured on day 1; assay type: ADME, organism-based; design: dose 100 mg/kg, route oral; conditions: in vivo, 168 h; in short: as §1
[7] = tested on: Rattus norvegicus; assay: AUC (0 to infinity) in Sprague-Dawley rat assessed as tenofovir level at 30 mg/kg, po administered daily for 7 days measured on day 1; assay type: ADME, organism-based, Plasma; design: time infinity, dose 30 mg/kg, route oral; conditions: in vivo, 168 h
In short: (§2)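 Sprague-Dawley rats (3/sex/group), about 8 to 12 weeks old and not fasted, got vehicle or 10, 30 or 100 mg/kg/day orally once daily for 7 days. Blood was drawn at 0.5, 1, 2, 4, 12 and 24 h after dosing on days 1 and 7 (1 rat/sex/time point). Plasma was deproteinized, then HPLC-MS/MS (LOQ 1 ng/ml, values below set to zero). Noncompartmental analysis, AUC by linear-log trapezoidal rule.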

[8] = tested on: Rattus norvegicus; assay: Elimination half life in Sprague-Dawley rat assessed as tenofovir level at 100 mg/kg, po administered daily for 7 days measured on day 1; assay type: ADME, organism-based; design: dose 100 mg/kg, route oral; conditions: in vivo, 168 h; in short: as §1
[9] = tested on: Rattus norvegicus; assay: AUC (0 to infinity) in Sprague-Dawley rat assessed as tenofovir level at 10 mg/kg, po administered daily for 7 days measured on day 7; assay type: ADME, organism-based, Plasma; design: time infinity, dose 10 mg/kg, route oral; conditions: in vivo, 168 h; in short: as §1
[10] = tested on: Rattus norvegicus; assay: AUC (0 to infinity) in Sprague-Dawley rat assessed as tenofovir level at 30 mg/kg, po administered daily for 7 days measured on day 7; assay type: ADME, organism-based, Plasma; design: time infinity, dose 30 mg/kg, route oral; conditions: in vivo, 168 h; in short: as §1
[11] = tested on: Rattus norvegicus; assay: AUC (0 to infinity) in Sprague-Dawley rat assessed as tenofovir level at 100 mg/kg, po administered daily for 7 days measured on day 7; assay type: ADME, organism-based, Plasma; design: time infinity, dose 100 mg/kg, route oral; conditions: in vivo, 168 h; in short: as §1
[12] = Selectivity index, ratio of CC50 for human PBMC to EC50 for HIV1 clade B HT/92/599 isolate
In short: (§3)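 Fresh human PBMCs, seronegative for HIV and HBV, infected with HIV-1 clade B HT/92/599. Antiviral read-out by reverse transcriptase reduction; cytotoxicity by XTT staining. EC50, CC50 and CC50/EC50 taken from data plots, given as mean ± standard deviation of triplicate determinations.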

[13] = tested on: Rattus norvegicus; assay: Elimination half life in Sprague-Dawley rat assessed as tenofovir level at 100 mg/kg, po administered daily for 7 days measured on day 7; assay type: ADME, organism-based; design: dose 100 mg/kg, route oral; conditions: in vivo, 168 h; in short: as §1
[14] = tested on: Human immunodeficiency virus 1; assay: Antiviral activity against HIV1 LAI in human MT2 cells assessed as inhibition of p24 antigen production by ELISA; assay type: functional, organism-based; conditions: Human immunodeficiency virus 1, LAI
In short: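 MT-2 cells in RPMI 1640 with 10% FBS and 10 mM HEPES, infected with HIV-1 LAI at MOI 0.001 TCID50/cell. Incubated with threefold serial dilutions, three wells per dilution. EC50 taken as the concentration inhibiting p24 antigen production by 50%.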

[15] = tested on: Rattus norvegicus; assay: Elimination half life in Sprague-Dawley rat assessed as tenofovir level at 10 mg/kg, po administered daily for 7 days measured on day 7; assay type: ADME, organism-based; design: dose 10 mg/kg, route oral; conditions: in vivo, 168 h; in short: as §1
[16] = tested on: Rattus norvegicus; assay: Elimination half life in Sprague-Dawley rat assessed as tenofovir level at 30 mg/kg, po administered daily for 7 days measured on day 7; assay type: ADME, organism-based; design: dose 30 mg/kg, route oral; conditions: in vivo, 168 h; in short: as §1
[17] = tested on: Hepatitis B virus; assay: Antiviral activity against HBV in human HepAD38 cells assessed as intracellular viral DNA levels treated for 3 days measured on day 6 […] by RT-PCR; assay type: functional, organism-based
In short: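 HepAD38 cells seeded at 5 x 10^5/well, grown 2-3 days with 0.3 µg/ml tetracycline, then induced by PBS wash and tetracycline/G418-free medium with or without compound at 37°C, 5% CO2. Medium changed after 3 days. Intracellular HBV DNA measured on day 6 postinduction by TaqMan real-time PCR against a plasmid standard curve, given as % of mock.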

[18] = Cytotoxicity against human MT2 cells; assay type: cell-based
In short: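 MT-2 cells in RPMI 1640 with 10% FBS and 10 mM HEPES, exposed to threefold serial drug dilutions. CC50 calculated from cell counts and viability.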

[19] = tested on: Rattus norvegicus; assay: Tmax in Sprague-Dawley rat assessed as tenofovir level at 30 mg/kg, po administered daily for 7 days measured on day 7; assay type: ADME, organism-based; design: dose 30 mg/kg, route oral; conditions: in vivo, 168 h; in short: as §1
[20] = Cytotoxicity against human PBMC by XTT assay; assay type: cell-based; in short: as §3
[21] = Selectivity index, ratio of CC50 for human MT2 cells to EC50 for HIV1 LAI; assay type: toxicity, cell-based; conditions: read-out: Ratio CC50/EC50
[22] = tested on: Rattus norvegicus; assay: Tmax in Sprague-Dawley rat assessed as tenofovir level at 30 mg/kg, po administered daily for 7 days measured on day 1; assay type: ADME, organism-based; design: dose 30 mg/kg, route oral; conditions: in vivo, 168 h; in short: as §1
[23] = tested on: Rattus norvegicus; assay: Tmax in Sprague-Dawley rat assessed as tenofovir level at 100 mg/kg, po administered daily for 7 days measured on day 7; assay type: ADME, organism-based; design: dose 100 mg/kg, route oral; conditions: in vivo, 168 h; in short: as §1
[24] = tested on: Hepatitis B virus; assay: Antiviral activity against HBV in human HepG2(2.2.15) cells assessed as viral DNA levels treated for 9 days measured after 24 hrs; assay type: functional, organism-based
In short: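 Confluent 2.2.15 cells in RPMI 1640 with 2% FBS, given nine consecutive daily doses with daily medium change (six cultures per concentration on two replicate plates). HBV DNA quantified by blot hybridization 24 h after the last treatment.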

[25] = tested on: Rattus norvegicus; assay: AUC (0 to infinity) in Sprague-Dawley rat assessed as tenofovir level at 10 mg/kg, po administered daily for 7 days measured on day 1; assay type: ADME, organism-based, Plasma; design: time infinity, dose 10 mg/kg, route oral; conditions: in vivo, 168 h; in short: as §1
[26] = tested on: Rattus norvegicus; assay: Elimination half life in Sprague-Dawley rat assessed as tenofovir level at 10 mg/kg, po administered daily for 7 days measured on day 1; assay type: ADME, organism-based; design: dose 10 mg/kg, route oral; conditions: in vivo, 168 h; in short: as §2
[27] = tested on: Rattus norvegicus; assay: Tmax in Sprague-Dawley rat assessed as tenofovir level at 10 mg/kg, po administered daily for 7 days measured on day 1; assay type: ADME, organism-based; design: dose 10 mg/kg, route oral; conditions: in vivo, 168 h; in short: as §1
[28] = tested on: Human immunodeficiency virus 1; assay: Antiviral activity against HIV1 clade B HT/92/599 isolate in human PBMC assessed as reduction in reverse transcriptase; assay type: functional, organism-based; conditions: Human immunodeficiency virus 1, clade B; in short: as §3
[29] = Cytotoxicity against human HepG2 cells by MTS assay; assay type: cell-based; conditions: human, HepG2 cells
In short: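 Exponentially growing HepG2 cells (parent hepatoma line); cytostatic effect measured by MTS method.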

[30] = Cytotoxicity against human HepG2(2.2.15) cells after 24 hrs by neutral red uptake assay; assay type: cell-based; conditions: human, HepG2 2.2.15 cells
In short: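 Confluent 2.2.15 cells given nine daily treatments. Neutral red uptake read by absorbance of internalized dye 24 h after the last treatment, three cultures per concentration.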

AUC [3]: 3639.5 ng·h/mL
beta t1/2 [4]: 10.1 h
Tmax [5]: 2.4 h
Tmax [6]: 12 h
AUC [7]: 1808.1 ng·h/mL
beta t1/2 [8]: 7.2 h
AUC [9]: 1226.9 ng·h/mL
AUC [10]: 2790.5 ng·h/mL
AUC [11]: 7373.4 ng·h/mL
beta t1/2 [13]: 9 h
EC50 [14]: 0.65 µM
beta t1/2 [15]: 9.2 h
beta t1/2 [16]: 7.6 h
EC50 [17]: 2.25 µM
Tmax [19]: 4 h
Tmax [22]: 4 h
Tmax [23]: 12 h
EC50 [24]: 7.2 µM
AUC [25]: 775.2 ng·h/mL
beta t1/2 [26]: 10.9 h
Tmax [27]: 2 h
EC50 [28]: 3.2 µM
Compound: C[C@H](Cn1cnc2c(N)ncnc21)OCP(=O)(O)O [TENOFOVIR ANHYDROUS]
Ratio CC50/EC50 [1]: >41.7
Ratio CC50/EC50 [2]: >133
Ratio CC50/EC50 [12]: 396
CC50 [18]: > 100 µM
CC50 [20]: 1270 µM
selectivity ratio [21]: > 154
CC50 [29]: > 100 µM
CC50 at 24 h [30]: > 300 µM
